Test results taken from ChEMBL document CHEMBL3044653, “Synthesis and herbicidal activity of 2-(substituted phenoxyacetoxy)alkyl-5,5-dimethyl-1,3,2-dioxaphosphinan-2-one” (J Agric Food Chem, 2012).

Key:
Ipomoea nil [1] = assay: Post-emergence herbicidal activity against Ipomoea nil (Japanese morning glory) assessed as inhibition at 150 g/hectare by green house assay; assay type: functional
Setaria viridis [2] = assay: Post-emergence herbicidal activity against Setaria viridis (green foxtail) assessed as inhibition at 37.5 g/hectare treated at one-leaf stage by green house assay; assay type: functional
Method in brief: (§1)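 Monocot weeds were sprayed postemergence in the greenhouse at the one-leaf stage with diluted formulation solutions. Primary dose was 150 g ai/ha, with follow-up doses of 75 and 37.5 g ai/ha for selected compounds. Activity is scored as percent herbicidal damage compared with an untreated control.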

Glycine max = assay: Toxicity in Glycine max (soybean) plant assessed as inhibition at 150 g/hectare; assay type: organism-based; settings: in vivo
Method in brief: (§2)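 For crop selectivity, conventional crop varieties were planted in 12 cm diameter plots and given a postemergence treatment at 150 g ai/ha. Injury was scored as percent inhibition, with 0–10% classed as safe to the crop.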

Setaria viridis [3] = assay: Post-emergence herbicidal activity against Setaria viridis (green foxtail) assessed as inhibition at 75 g/hectare treated at one-leaf stage by green house assay; assay type: functional; method in brief: as §1
Gossypium hirsutum = assay: Toxicity in Gossypium hirsutum (cotton) plant assessed as inhibition at 150 g/hectare; assay type: organism-based; settings: in vivo; method in brief: as §2
Amaranthus retroflexus [4] = assay: Post-emergence herbicidal activity against Amaranthus retroflexus assessed as inhibition at 75 g/hectare by green house assay; assay type: functional
Pontederia vaginalis [5] = assay: Post-emergence herbicidal activity against Monochoria vaginalis assessed as inhibition at 150 g/hectare by green house assay; assay type: functional
[6] = tested on: Brassica rapa subsp. chinensis; assay: Post-emergence herbicidal activity against Brassica rapa subsp. chinensis assessed as inhibition at 150 g/hectare by green house assay; assay type: functional
Pontederia vaginalis [7] = assay: Post-emergence herbicidal activity against Monochoria vaginalis assessed as inhibition at 75 g/hectare by green house assay; assay type: functional
Echinochloa crus-galli [8] = assay: Post-emergence herbicidal activity against Echinochloa crus-galli (barnyard grass) assessed as inhibition at 75 g/hectare treated at one-leaf stage by green house assay; assay type: functional; method in brief: as §1
Echinochloa crus-galli [9] = assay: Post-emergence herbicidal activity against Echinochloa crus-galli (barnyard grass) assessed as inhibition at 37.5 g/hectare treated at one-leaf stage by green house assay; assay type: functional; method in brief: as §1
Triticum aestivum = assay: Toxicity in Triticum aestivum (wheat) plant assessed as inhibition at 150 g/hectare; assay type: organism-based; settings: in vivo; method in brief: as §2
Brassica oleracea [10] = assay: Post-emergence herbicidal activity against Brassica oleracea assessed as inhibition at 150 g/hectare by green house assay; assay type: functional
Abutilon theophrasti = assay: Post-emergence herbicidal activity against Abutilon theophrasti (velvetleaf) assessed as inhibition at 150 g/hectare treated at two-leaf stage by green house assay; assay type: functional
Method in brief: (§3)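 Greenhouse postemergence spray of diluted formulation solutions onto broadleaf weeds at the two-leaf stage. Primary screen at 150 g ai/ha, with selected compounds retested at 75 and 37.5 g ai/ha. Abutilon was tested at 150 g ai/ha only. Read-out is percent herbicidal damage relative to an untreated control.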

Eclipta prostrata [11] = assay: Post-emergence herbicidal activity against Eclipta prostrata assessed as inhibition at 75 g/hectare treated at two-leaf stage by green house assay; assay type: functional; method in brief: as §3
Brassica oleracea [12] = assay: Post-emergence herbicidal activity against Brassica oleracea assessed as inhibition at 75 g/hectare by green house assay; assay type: functional
Ammannia baccifera [13] = assay: Post-emergence herbicidal activity against Ammannia baccifera assessed as inhibition at 75 g/hectare by green house assay; assay type: functional
Setaria viridis [14] = assay: Post-emergence herbicidal activity against Setaria viridis (green foxtail) assessed as inhibition at 150 g/hectare treated at one-leaf stage by green house assay; assay type: functional; method in brief: as §1
Brassica juncea [15] = assay: Post-emergence herbicidal activity against Brassica juncea assessed as inhibition at 75 g/hectare treated at two-leaf stage by green house assay; assay type: functional; method in brief: as §3
Echinochloa crus-galli [16] = assay: Post-emergence herbicidal activity against Echinochloa crus-galli (barnyard grass) assessed as inhibition at 150 g/hectare treated at one-leaf stage by green house assay; assay type: functional; method in brief: as §1
Zea mays = assay: Toxicity in Zea mays (maize) plant assessed as inhibition at 150 g/hectare; assay type: organism-based; settings: in vivo; method in brief: as §2
Brassica juncea [17] = assay: Post-emergence herbicidal activity against Brassica juncea assessed as inhibition at 75 g/hectare by green house assay; assay type: functional
Ammannia baccifera [18] = assay: Post-emergence herbicidal activity against Ammannia baccifera assessed as inhibition at 150 g/hectare by green house assay; assay type: functional
Digitaria sanguinalis [19] = assay: Post-emergence herbicidal activity against Digitaria sanguinalis (hairy crabgrass) assessed as inhibition at 37.5 g/hectare treated at one-leaf stage by green house assay; assay type: functional; method in brief: as §1
Chenopodium album [20] = assay: Post-emergence herbicidal activity against Chenopodium album assessed as inhibition at 150 g/hectare by green house assay; assay type: functional
Ipomoea nil [21] = assay: Post-emergence herbicidal activity against Ipomoea nil (Japanese morning glory) assessed as inhibition at 75 g/hectare by green house assay; assay type: functional
Brassica napus = assay: Toxicity in Brassica napus (oilseed rape) assessed as inhibition at 150 g/hectare; assay type: functional; method in brief: as §2
[22] = tested on: Brassica rapa subsp. chinensis; assay: Post-emergence herbicidal activity against Brassica rapa subsp. chinensis assessed as inhibition at 75 g/hectare by green house assay; assay type: functional
Digitaria sanguinalis [23] = assay: Post-emergence herbicidal activity against Digitaria sanguinalis (hairy crabgrass) assessed as inhibition at 75 g/hectare treated at one-leaf stage by green house assay; assay type: functional; method in brief: as §1
Amaranthus retroflexus [24] = assay: Post-emergence herbicidal activity against Amaranthus retroflexus assessed as inhibition at 150 g/hectare treated at two-leaf stage by green house assay; assay type: functional; method in brief: as §3
Chenopodium album [25] = assay: Post-emergence herbicidal activity against Chenopodium album assessed as inhibition at 75 g/hectare by green house assay; assay type: functional
Radish [26] = assay: Post-emergence herbicidal activity against Raphanus sativus (radish) assessed as inhibition at 75 g/hectare by green house assay; assay type: functional
Radish [27] = assay: Post-emergence herbicidal activity against Raphanus sativus (radish) assessed as inhibition at 150 g/hectare by green house assay; assay type: functional
Digitaria sanguinalis [28] = assay: Post-emergence herbicidal activity against Digitaria sanguinalis (hairy crabgrass) assessed as inhibition at 150 g/hectare treated at one-leaf stage by green house assay; assay type: functional; method in brief: as §1
[29] = tested on: Brassica rapa subsp. oleifera; assay: Post-emergence herbicidal activity against Brassica rapa subsp. oleifera assessed as inhibition at 75 g/hectare by green house assay; assay type: functional
Amaranthus retroflexus [30] = assay: Post-emergence herbicidal activity against Amaranthus retroflexus assessed as inhibition at 75 g/hectare treated at two-leaf stage by green house assay; assay type: functional; method in brief: as §3
Eclipta prostrata [31] = assay: Post-emergence herbicidal activity against Eclipta prostrata assessed as inhibition at 150 g/hectare treated at two-leaf stage by green house assay; assay type: functional; method in brief: as §3
Brassica juncea [32] = assay: Post-emergence herbicidal activity against Brassica juncea assessed as inhibition at 37.5 g/hectare treated at two-leaf stage by green house assay; assay type: functional; method in brief: as §3
Eclipta prostrata [33] = assay: Post-emergence herbicidal activity against Eclipta prostrata assessed as inhibition at 37.5 g/hectare treated at two-leaf stage by green house assay; assay type: functional; method in brief: as §3
Brassica juncea [34] = assay: Post-emergence herbicidal activity against Brassica juncea assessed as inhibition at 150 g/hectare treated at two-leaf stage by green house assay; assay type: functional; method in brief: as §3
Oryza sativa = assay: Toxicity in Oryza sativa (rice) plant assessed as inhibition at 150 g/hectare; assay type: organism-based; settings: in vivo; method in brief: as §2
[35] = tested on: Brassica rapa subsp. oleifera; assay: Post-emergence herbicidal activity against Brassica rapa subsp. oleifera assessed as inhibition at 150 g/hectare by green house assay; assay type: functional
Amaranthus retroflexus [36] = assay: Post-emergence herbicidal activity against Amaranthus retroflexus assessed as inhibition at 37.5 g/hectare treated at two-leaf stage by green house assay; assay type: functional; method in brief: as §3
Brassica juncea [37] = assay: Post-emergence herbicidal activity against Brassica juncea assessed as inhibition at 150 g/hectare by green house assay; assay type: functional
Amaranthus retroflexus [38] = assay: Post-emergence herbicidal activity against Amaranthus retroflexus assessed as inhibition at 150 g/hectare by green house assay; assay type: functional

Question: For `CC(OC(=O)COc1ccc(Cl)cc1Cl)P1(=O)OCC(C)(C)CO1` (stereo not given), which inhibition at 150 g/ha (Ipomoea nil [1]) is on record?
Answer: 100%

Question: What about the inhibition at 37.5 g/ha (Setaria viridis [2]) of the same compound?
Answer: 0%

Question: And the “inhibition (INH)” value (Glycine max)?
Answer: 30%

Question: What about the inhibition at 75 g/ha (Setaria viridis [3]) of the same compound?
Answer: 0%

Question: What about the “inhibition (INH)” value (Gossypium hirsutum) of the same compound?
Answer: 30%

Question: And the inhibition at 75 g/ha (Amaranthus retroflexus [4])?
Answer: 75%

Question: And the inhibition at 150 g/ha (Pontederia vaginalis [5])?
Answer: 100%

Question: And the inhibition at 150 g/ha [6]?
Answer: 85%

Question: And the inhibition at 75 g/ha (Pontederia vaginalis [7])?
Answer: 100%

Question: And the inhibition at 75 g/ha (Echinochloa crus-galli [8])?
Answer: 0%

Question: And the inhibition at 37.5 g/ha (Echinochloa crus-galli [9])?
Answer: 0%

Question: And the “inhibition (INH)” value (Triticum aestivum)?
Answer: 0%

Question: What about the inhibition at 150 g/ha (Brassica oleracea [10]) of the same compound?
Answer: 90%

Question: What about the inhibition at 150 g/ha (Abutilon theophrasti) of the same compound?
Answer: 95%

Question: What about the inhibition at 75 g/ha (Eclipta prostrata [11]) of the same compound?
Answer: 70%

Question: And the inhibition at 75 g/ha (Brassica oleracea [12])?
Answer: 80%

Question: What about the inhibition at 75 g/ha (Ammannia baccifera [13]) of the same compound?
Answer: 100%

Question: And the inhibition at 150 g/ha (Setaria viridis [14])?
Answer: 30%

Question: And the inhibition at 75 g/ha (Brassica juncea [15])?
Answer: 95%

Question: And the inhibition at 150 g/ha (Echinochloa crus-galli [16])?
Answer: 30%

Question: What about the “inhibition (INH)” value (Zea mays) of the same compound?
Answer: 0%

Question: What about the inhibition at 75 g/ha (Brassica juncea [17]) of the same compound?
Answer: 95%

Question: And the inhibition at 150 g/ha (Ammannia baccifera [18])?
Answer: 100%

Question: What about the inhibition at 37.5 g/ha (Digitaria sanguinalis [19]) of the same compound?
Answer: 0%

Question: What about the inhibition at 150 g/ha (Chenopodium album [20]) of the same compound?
Answer: 85%

Question: What about the inhibition at 75 g/ha (Ipomoea nil [21]) of the same compound?
Answer: 100%

Question: What about the inhibition at 150 g/ha (Brassica napus) of the same compound?
Answer: 40%

Question: What about the inhibition at 75 g/ha [22] of the same compound?
Answer: 80%

Question: What about the inhibition at 75 g/ha (Digitaria sanguinalis [23]) of the same compound?
Answer: 0%

Question: And the inhibition at 150 g/ha (Amaranthus retroflexus [24])?
Answer: 95%

Question: What about the inhibition at 75 g/ha (Chenopodium album [25]) of the same compound?
Answer: 80%

Question: What about the inhibition at 75 g/ha (Radish [26]) of the same compound?
Answer: 90%

Question: What about the inhibition at 150 g/ha (Radish [27]) of the same compound?
Answer: 95%

Question: And the inhibition at 150 g/ha (Digitaria sanguinalis [28])?
Answer: 30%

Question: What about the inhibition at 75 g/ha [29] of the same compound?
Answer: 90%

Question: What about the inhibition at 75 g/ha (Amaranthus retroflexus [30]) of the same compound?
Answer: 75%

Question: And the inhibition at 150 g/ha (Eclipta prostrata [31])?
Answer: 85%

Question: And the inhibition at 37.5 g/ha (Brassica juncea [32])?
Answer: 90%

Question: What about the inhibition at 37.5 g/ha (Eclipta prostrata [33]) of the same compound?
Answer: 50%

Question: And the inhibition at 150 g/ha (Brassica juncea [34])?
Answer: 95%

Question: And the “inhibition (INH)” value (Oryza sativa)?
Answer: 10%

Question: And the inhibition at 150 g/ha [35]?
Answer: 100%

Question: What about the inhibition at 37.5 g/ha (Amaranthus retroflexus [36]) of the same compound?
Answer: 70%

Question: What about the inhibition at 150 g/ha (Brassica juncea [37]) of the same compound?
Answer: 95%

Question: What about the inhibition at 150 g/ha (Amaranthus retroflexus [38]) of the same compound?
Answer: 95%
